{"source": "ChEMBL document CHEMBL4680093", "about": "(J Med Chem, 2016)", "key": {"Mus musculus [1]": {"tested_on": "Mus musculus", "assay": "In-vivo inhibition of 11beta-HSD1 activity in C57BL/6 mouse epididymal fat assessed as reduction in cortisone to-cortisol conversion at 3 to 30 mg/kg, po measured after 2 to 6 hrs by ELISA", "assay_type": "functional, organism-based", "conditions": "Epididymal fat pad, dose 3-30 mg/kg, time 2-6 hrs", "how_it_was_run": "(§1)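 Male C57BL/6 mice dosed orally once at 3, 10 or 30 mg/kg in sterile water containing 0.5% methylcellulose and 1% Tween80, then sacrificed at 2 or 6 h. Liver and epididymal fat pads incubated ex vivo in culture medium containing cortisone. Cortisol formed was measured by ELISA and reported as % inhibition versus vehicle.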"}, "[2]": {"assay": "Volume of distribution at steady state in mouse at 1 mg/kg, iv", "assay_type": "ADME, organism-based", "conditions": "in vivo, read-out: Vdss", "how_it_was_run": "(§2)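 Single-dose PK study. The iv dose was given in 10% hydroxypropyl-β-cyclodextrin and the oral dose in 0.5% methylcellulose/1% Tween80. Mouse and rat received 1 mg/kg iv and 5 mg/kg po. Dog received 0.5 mg/kg iv and 4 mg/kg po. CL, Vss, t1/2, AUC, Cmax, tmax and F were derived.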"}, "[3]": {"assay": "Drug level in mouse liver at 10 mg/kg, po measured after 2 hrs post dose", "assay_type": "ADME, organism-based", "conditions": "in vivo", "how_it_was_run": "(§3)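 C57BL/6 mice given a single oral 10 mg/kg dose in 0.5% methylcellulose plus 1% Tween80. Sacrifice at 2 h post-dose, with collection of brain, liver, adipose and plasma. Compound concentration expressed as nmol/g, along with tissue/plasma ratio.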"}, "[4]": {"assay": "Tmax in rat at 5 mg/kg, po", "assay_type": "ADME, organism-based", "conditions": "in vivo", "how_it_was_run": "as §2"}, "[5]": {"molecular_target": "Voltage-gated inwardly rectifying potassium channel KCNH2 (Homo sapiens, UniProt Q12809)", "sequence (Q12809 whole entry)": "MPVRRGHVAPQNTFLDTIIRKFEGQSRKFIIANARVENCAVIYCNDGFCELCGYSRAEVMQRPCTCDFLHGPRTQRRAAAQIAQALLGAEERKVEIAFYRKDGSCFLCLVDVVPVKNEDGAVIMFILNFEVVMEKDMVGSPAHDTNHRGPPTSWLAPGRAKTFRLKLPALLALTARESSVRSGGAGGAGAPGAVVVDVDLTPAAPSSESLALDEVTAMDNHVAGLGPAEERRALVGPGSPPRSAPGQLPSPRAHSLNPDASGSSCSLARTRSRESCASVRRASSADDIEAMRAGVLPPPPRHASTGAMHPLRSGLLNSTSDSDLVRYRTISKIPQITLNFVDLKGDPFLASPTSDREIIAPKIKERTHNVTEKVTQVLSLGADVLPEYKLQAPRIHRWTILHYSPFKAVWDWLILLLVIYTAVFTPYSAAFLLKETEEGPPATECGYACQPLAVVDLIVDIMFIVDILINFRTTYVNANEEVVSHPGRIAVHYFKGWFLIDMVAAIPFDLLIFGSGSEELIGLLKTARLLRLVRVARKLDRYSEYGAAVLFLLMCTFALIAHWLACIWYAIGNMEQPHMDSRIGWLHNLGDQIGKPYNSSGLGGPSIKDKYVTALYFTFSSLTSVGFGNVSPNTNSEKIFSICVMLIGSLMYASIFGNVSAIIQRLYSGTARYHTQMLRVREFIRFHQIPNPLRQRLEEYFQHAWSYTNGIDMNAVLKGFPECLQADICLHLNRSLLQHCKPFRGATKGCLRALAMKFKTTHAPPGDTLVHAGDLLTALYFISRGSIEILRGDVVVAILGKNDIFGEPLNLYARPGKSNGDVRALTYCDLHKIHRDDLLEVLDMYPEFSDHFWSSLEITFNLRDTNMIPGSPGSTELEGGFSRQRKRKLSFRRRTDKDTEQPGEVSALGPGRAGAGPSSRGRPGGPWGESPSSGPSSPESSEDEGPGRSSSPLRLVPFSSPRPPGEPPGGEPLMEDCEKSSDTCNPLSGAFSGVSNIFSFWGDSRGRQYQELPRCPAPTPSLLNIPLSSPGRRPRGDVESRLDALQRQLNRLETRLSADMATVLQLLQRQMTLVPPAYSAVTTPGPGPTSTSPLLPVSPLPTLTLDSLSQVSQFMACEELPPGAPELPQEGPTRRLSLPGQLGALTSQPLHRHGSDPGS", "assay": "Inhibition of human ERG expressed in CHO cells by whole-cell patch clamp assay", "assay_type": "cell-based", "how_it_was_run": "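hERG channels stably expressed in CHO cells were recorded by whole-cell patch clamp, and an IC50 was estimated.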"}, "[6]": {"assay": "Reduction in HbA1c level in C57BL/6-Lep^ob (ob/ob) mouse at 20 mg/kg, po dosed once daily for 25 days and co-treated with 300 mg/kg. po QD for 25 days metformin relative to control", "parameters": "scale not given: the % may be the effect or the level left", "conditions": "time 25 day"}, "Cytochrome P450 3A4": {"molecular_target": "Cytochrome P450 3A4 (Homo sapiens, UniProt P08684)", "sequence (P08684 whole entry)": "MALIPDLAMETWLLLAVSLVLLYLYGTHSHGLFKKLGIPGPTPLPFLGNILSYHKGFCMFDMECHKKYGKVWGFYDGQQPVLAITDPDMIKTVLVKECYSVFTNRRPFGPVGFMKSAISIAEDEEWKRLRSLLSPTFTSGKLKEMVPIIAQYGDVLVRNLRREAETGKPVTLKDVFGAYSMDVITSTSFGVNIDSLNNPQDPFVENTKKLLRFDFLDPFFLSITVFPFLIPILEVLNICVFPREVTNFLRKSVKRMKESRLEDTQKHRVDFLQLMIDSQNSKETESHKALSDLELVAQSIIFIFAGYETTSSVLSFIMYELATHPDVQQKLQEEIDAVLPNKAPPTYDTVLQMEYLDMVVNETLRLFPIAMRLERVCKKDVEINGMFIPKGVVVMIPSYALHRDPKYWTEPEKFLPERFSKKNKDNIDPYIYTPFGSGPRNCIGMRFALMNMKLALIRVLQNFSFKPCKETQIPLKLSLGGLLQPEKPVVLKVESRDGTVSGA", "assay": "Inhibition of CYP3A4 in pooled human liver microsomes using midazolam as substrate in presence of NADPH incubated for 10 mins by LC-MS/MS analysis"}, "[7]": {"assay": "Drug level in mouse adipose tissue at 10 mg/kg, po measured after 2 hrs post dose", "assay_type": "ADME, organism-based", "conditions": "in vivo", "how_it_was_run": "as §3"}, "[8]": {"assay": "In-vivo inhibition of 11beta-HSD1 activity in C57BL/6 mouse liver assessed as reduction in cortisone to-cortisol conversion at 10 mg/kg, po measured after 2 hrs by ELISA", "assay_type": "functional", "conditions": "C57BL/6, Liver"}, "[9]": {"assay": "Ratio of unbound Cmax in mouse plasma at 10 mg/kg, po measured after 2 hrs post dose to IC50 for human ERG expressed in CHO cells", "assay_type": "ADME, organism-based", "conditions": "in vivo"}, "[10]": {"assay": "Tmax in dog at 4 mg/kg, po", "assay_type": "ADME, organism-based, Canis lupus familiaris", "conditions": "in vivo", "how_it_was_run": "as §2"}, "[11]": {"assay": "Volume of distribution at steady state in rat at 1 mg/kg, iv", "assay_type": "ADME, organism-based", "conditions": "in vivo, read-out: Vdss", "how_it_was_run": "as §2"}, "Mus musculus [12]": {"tested_on": "Mus musculus", "assay": "Improvement in lipid profile in C57BL/6-Lep^ob (ob/ob) mouse assessed as triglyceride level at 20 mg/kg, po dosed once daily for 25 days co-treated with 300 mg/kg. po QD for 25 days metformin (reference value: 90.9 +/- 5.5 mg/dl)", "conditions": "time 25 day"}, "[13]": {"assay": "Oral bioavailability in mouse at 5 mg/kg", "assay_type": "ADME, organism-based", "conditions": "in vivo", "how_it_was_run": "as §2"}, "[14]": {"assay": "In-vivo inhibition of 11beta-HSD1 activity in C57BL/6 mouse epididymal fat assessed as reduction in cortisone to-cortisol conversion at 3 mg/kg, po measured after 2 hrs by ELISA", "assay_type": "functional", "conditions": "C57BL/6, Epididymal fat pad", "how_it_was_run": "as §1"}, "[15]": {"assay": "Oral bioavailability in rat at 5 mg/kg", "assay_type": "ADME, organism-based", "conditions": "in vivo", "how_it_was_run": "as §2"}, "Cytochrome P450 2D6": {"molecular_target": "Cytochrome P450 2D6 (Homo sapiens, UniProt P10635)", "sequence (P10635 whole entry)": "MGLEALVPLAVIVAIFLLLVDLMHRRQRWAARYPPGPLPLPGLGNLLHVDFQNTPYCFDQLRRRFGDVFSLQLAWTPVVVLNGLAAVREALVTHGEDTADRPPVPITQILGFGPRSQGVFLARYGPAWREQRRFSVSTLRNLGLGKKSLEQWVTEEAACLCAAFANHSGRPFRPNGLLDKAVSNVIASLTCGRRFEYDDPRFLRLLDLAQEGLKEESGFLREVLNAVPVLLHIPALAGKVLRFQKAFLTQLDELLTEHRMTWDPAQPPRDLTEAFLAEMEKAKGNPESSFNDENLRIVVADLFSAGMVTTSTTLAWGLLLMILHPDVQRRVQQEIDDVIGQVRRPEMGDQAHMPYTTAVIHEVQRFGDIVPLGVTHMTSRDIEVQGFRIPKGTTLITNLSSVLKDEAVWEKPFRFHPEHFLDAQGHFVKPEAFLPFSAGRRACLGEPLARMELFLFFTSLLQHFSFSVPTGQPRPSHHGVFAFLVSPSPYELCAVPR", "assay": "Inhibition of CYP2D6 in pooled human liver microsomes using dextromethorphan as substrate in presence of NADPH incubated for 10 mins by LC-MS/MS analysis"}, "Mus musculus [16]": {"tested_on": "Mus musculus", "assay": "Toxicity in mouse assessed as induction of abnormal changes in central nervous system up to 1000 mg/kg, po", "conditions": "in vivo"}, "Phosphodiesterase 4": {"molecular_target": "Phosphodiesterase 4 (Homo sapiens, UniProt P27815+Q08499+Q07343+Q08493)", "assay": "Inhibition of PDE4 (unknown origin)", "assay_type": "protein assay"}, "[17]": {"assay": "Drug level in mouse plasma at 10 mg/kg, po measured after 2 hrs post dose", "assay_type": "ADME, organism-based", "conditions": "in vivo", "how_it_was_run": "as §3"}, "Cytochrome P450 2C19": {"molecular_target": "Cytochrome P450 2C19 (Homo sapiens, UniProt P33261)", "sequence (P33261 whole entry)": "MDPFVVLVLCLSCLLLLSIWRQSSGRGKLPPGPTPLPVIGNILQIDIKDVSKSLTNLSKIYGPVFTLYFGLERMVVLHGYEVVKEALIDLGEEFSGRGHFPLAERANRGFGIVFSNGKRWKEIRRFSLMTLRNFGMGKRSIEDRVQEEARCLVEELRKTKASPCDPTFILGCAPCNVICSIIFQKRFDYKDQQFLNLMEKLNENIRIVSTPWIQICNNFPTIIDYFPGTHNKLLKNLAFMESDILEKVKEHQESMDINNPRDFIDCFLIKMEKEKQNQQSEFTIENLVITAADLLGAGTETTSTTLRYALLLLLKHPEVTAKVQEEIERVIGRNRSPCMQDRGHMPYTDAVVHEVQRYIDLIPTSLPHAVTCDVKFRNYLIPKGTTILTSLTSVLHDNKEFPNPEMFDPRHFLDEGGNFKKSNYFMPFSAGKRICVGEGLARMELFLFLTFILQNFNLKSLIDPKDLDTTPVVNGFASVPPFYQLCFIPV", "assay": "Inhibition of CYP2C19 in pooled human liver microsomes using mephenytoin as substrate in presence of NADPH incubated for 10 mins by LC-MS/MS analysis"}, "[18]": {"molecular_target": "11-beta-hydroxysteroid dehydrogenase 1 (Homo sapiens, UniProt P28845)", "sequence (P28845 whole entry)": "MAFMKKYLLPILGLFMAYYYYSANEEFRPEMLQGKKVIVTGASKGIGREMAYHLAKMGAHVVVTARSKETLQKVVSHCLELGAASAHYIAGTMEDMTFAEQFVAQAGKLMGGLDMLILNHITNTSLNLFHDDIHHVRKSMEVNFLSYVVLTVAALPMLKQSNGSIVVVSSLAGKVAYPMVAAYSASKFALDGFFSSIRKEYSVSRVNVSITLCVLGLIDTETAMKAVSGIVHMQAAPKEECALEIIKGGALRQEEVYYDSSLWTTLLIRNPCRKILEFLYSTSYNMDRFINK", "assay": "Inhibition of human 11beta-HSD1 expressed in microsomes", "parameters": "species or system Microsome", "how_it_was_run": "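HEK293 cell lysates (microsomal fractions) overexpressing human or mouse 11β-HSD1 were incubated with cortisone, a range of inhibitor concentrations and an NADPH regenerating system in sodium phosphate buffer at 37°C for 1 h. Cortisol in the supernatant was quantified by ELISA. Percent inhibition was fitted to a sigmoidal dose-response curve to give IC50.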"}, "[19]": {"assay": "Tmax in mouse at 5 mg/kg, po", "assay_type": "ADME, organism-based", "conditions": "in vivo", "how_it_was_run": "as §2"}, "Cytochrome P450 1A2": {"molecular_target": "T1, Cytochrome P450 1A2 (Homo sapiens, UniProt P05177)", "T1 sequence (P05177 whole entry)": "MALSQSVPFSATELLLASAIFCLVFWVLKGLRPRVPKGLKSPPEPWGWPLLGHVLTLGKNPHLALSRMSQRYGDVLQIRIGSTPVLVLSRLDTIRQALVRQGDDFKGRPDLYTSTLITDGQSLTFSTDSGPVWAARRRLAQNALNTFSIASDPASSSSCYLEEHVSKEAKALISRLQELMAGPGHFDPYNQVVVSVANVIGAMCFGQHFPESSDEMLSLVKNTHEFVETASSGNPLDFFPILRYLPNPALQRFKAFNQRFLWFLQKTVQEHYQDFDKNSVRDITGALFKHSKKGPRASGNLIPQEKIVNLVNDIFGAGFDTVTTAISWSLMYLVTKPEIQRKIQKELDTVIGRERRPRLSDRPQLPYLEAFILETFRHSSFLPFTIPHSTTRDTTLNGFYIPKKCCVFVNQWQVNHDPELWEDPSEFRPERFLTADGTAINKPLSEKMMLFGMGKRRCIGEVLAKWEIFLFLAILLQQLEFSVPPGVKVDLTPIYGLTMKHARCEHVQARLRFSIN", "assay": "Inhibition of CYP1A2 in pooled human liver microsomes using phenacetin as substrate in presence of NADPH incubated for 10 mins by LC-MS/MS analysis"}, "[20]": {"assay": "In-vivo inhibition of 11beta-HSD1 activity in C57BL/6 mouse liver assessed as reduction in cortisone to-cortisol conversion at 30 mg/kg, po measured after 6 hrs by ELISA", "assay_type": "functional", "conditions": "C57BL/6, Liver", "how_it_was_run": "as §1"}}}
{"molecule": "C[C@@H]1CN(c2ccc(S(C)(=O)=O)cc2F)CCN1c1nccc(C(=O)NC2C3CC4CC2CC(O)(C4)C3)n1", "note": "(stereo not given in full)", "values": [{"measurement": "inhibition", "setting": "Mus musculus [1]", "result": "Dose-dependent effect"}, {"measurement": "Vd", "setting": "[2]", "result": 1.1, "unit": "L/kg"}, {"measurement": "Drug uptake", "setting": "[3]", "result": 31, "unit": "nmol/g"}, {"measurement": "Tmax", "setting": "[4]", "result": 1.3, "unit": "h"}, {"measurement": "IC50", "setting": "[5]", "result": 8, "unit": "µM"}, {"measurement": "Activity", "setting": "[6]", "result": 1.67, "unit": "%"}, {"measurement": "IC50", "setting": "Cytochrome P450 3A4", "result": "> 10", "unit": "µM"}, {"measurement": "Drug uptake", "setting": "[7]", "result": 6.64, "unit": "nmol/g"}, {"measurement": "inhibition in vivo at 10 mg/kg", "setting": "[8]", "result": 86, "unit": "%"}, {"measurement": "Ratio", "setting": "[9]", "result": "> 30"}, {"measurement": "Tmax", "setting": "[10]", "result": 2.1, "unit": "h"}, {"measurement": "Vd", "setting": "[11]", "result": 2.1, "unit": "L/kg"}, {"measurement": "Activity", "setting": "Mus musculus [12]", "result": 84.1, "unit": "mg/dL"}, {"measurement": "bioavailability", "setting": "[13]", "result": 96, "unit": "%"}, {"measurement": "inhibition in vivo at 3 mg/kg", "setting": "[14]", "result": 86, "unit": "%"}, {"measurement": "bioavailability", "setting": "[15]", "result": 60, "unit": "%"}, {"measurement": "IC50", "setting": "Cytochrome P450 2D6", "result": "> 10", "unit": "µM"}, {"measurement": "Activity", "setting": "Mus musculus [16]", "result": "Non-Toxic"}, {"measurement": "IC50", "setting": "Phosphodiesterase 4", "result": 5.2, "unit": "µM"}, {"measurement": "Cp", "setting": "[17]", "result": 10.6, "unit": "nmol/g"}, {"measurement": "IC50", "setting": "Cytochrome P450 2C19", "result": "> 10", "unit": "µM"}, {"measurement": "IC50", "setting": "[18]", "result": 0.0029, "unit": "µM"}, {"measurement": "Tmax", "setting": "[19]", "result": 1, "unit": "h"}, {"measurement": "IC50", "setting": "Cytochrome P450 1A2", "result": "> 10", "unit": "µM"}, {"measurement": "inhibition in vivo at 30 mg/kg", "setting": "[20]", "result": 92, "unit": "%"}]}
